Reference: PMC10582670 (Clinical and Translational Science, 2023)
Converted amounts (≈) assume the structure as drawn. “And” between values parts separate entries of the source, which are not always exact repeats. Identical values can stand only once.

Legend:
[1] = system: RIP1 pathway activation (CCL4 release in human whole blood); assay: PK-PD modeling; type: cell-based
Procedure, shortened: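 CCL4 inhibition from the ex vivo stimulated whole-blood assay was related to GDC-8264 plasma concentrations measured in the same volunteers by PK-PD modelling. The model estimated the IC50 and the maximal target inhibition.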

[2] = system: RIP1 pathway activation (CCL4 release in human whole blood); assay: Ex vivo TBZ stimulation assay of whole blood for CCL4 secretion; type: cell-based
Procedure, shortened: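 Whole blood from healthy volunteers in the single- and multiple-ascending-dose stages, collected across the dosing periods, stimulated ex vivo to activate the RIP1-mediated necroptosis pathway; secreted CCL4 measured. Inhibition derived by normalising CCL4 levels to each subject's baseline, then adjusting to the maximum inhibition and SD per cohort. Placebo subjects were sampled in parallel.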

Food effect on plasma PK = type: in vivo, human
Procedure, shortened: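 The same healthy subjects from the 75-mg fasted single-dose cohort, after a washout of at least five half-lives, fasted 8 h, ate a high-fat breakfast within 20 min and received a single oral 75 mg dose or placebo 30 min after breakfast began. Plasma was sampled predose, through 72 h and on day 7. Concentrations were measured by LC-MS/MS (LLOQ 0.0500 ng/mL). Relative bioavailability versus fasted dosing was based on AUC and Cmax.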

[3] = Plasma pharmacokinetics after single and multiple oral doses; type: in vivo, human; details: for AUC / concentration at 24 h / Cmax / Tmax / Vd/F / half-life: human, plasma, oral; for AUC: AUC0-τ; for Cmax: C max; for Vd/F: V z/F
Procedure, shortened: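 Healthy adults received once-daily oral doses of 50 or 100 mg (8 active: 2 placebo) for up to 14 days, in the morning after an overnight fast of at least 8 h. Plasma was sampled after the first dose through 16 h, predose on days 2, 4 and 7, and through 72 h after the day-14 dose. Concentrations were measured by LC-MS/MS (LLOQ 0.0500 ng/mL). Parameters came from noncompartmental analysis: accumulation ratios day 14 versus day 1, CL/F as dose/AUC0-inf. Values given as geometric mean (geometric CV%).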

[4] = MAD both doses, comparable between day 1 and day 14
[5] = MAD 50 mg q.d., n=5, geometric mean (geometric CV%)
[6] = MAD 100 mg q.d., n=7, geometric mean (geometric CV%)
[7] = 50 mg, MAD 50 mg q.d., Day 1, n=5, geometric mean (geometric CV%)
[8] = 50 mg, MAD 50 mg q.d., Day 14, n=5, geometric mean (geometric CV%)
[9] = 100 mg, MAD 100 mg q.d., Day 1, n=7, geometric mean (geometric CV%)
[10] = 100 mg, MAD 100 mg q.d., Day 14, n=7, geometric mean (geometric CV%)

Compound: O=C(c1nc2n(n1)[C@H](c1ccccc1)C[C@@H]2F)C1CC1 [GDC‐8264]
- IC50 ([1]; Homo sapiens, read-out: half-maximal inhibitory concentration (IC50) for the inhibition of CCL4 release): 0.58 ng/mL (≈ 2.14 nM)
- maximal inhibition of the target ([1]; estimated by PK-PD (Emax) modeling): 99.4%
- timepoint through which >90% inhibition of CCL4 was sustained ([2]; SAD 5- and 25-mg cohorts): ≥ 48 h
- timepoint through which >90% inhibition of CCL4 was sustained ([2]; SAD 75-, 150-, and 225-mg cohorts): ≥ 72 h
- levels of CCL4 ([2]; SAD 150-mg cohort, 144-h timepoint): comparable to the placebo cohort
- group mean inhibition of CCL4 production ([2]; SAD 225-mg cohort, 144 h, mean ± SD, placebo 17% ± 3%): 49% ± 9%
- inhibition of CCL4 ([2]; all SAD cohorts (5-225 mg), 1.5 h postdose): greater than 90%
- effect of a high-fat meal on the PKs (Food effect on plasma PK; 75 mg single dose): no significant effect
- delay of median T max after a high-fat meal (Food effect on plasma PK; 75 mg, compared to the fasted state): 1 h
- CL/F ([3]; MAD 50 mg q.d., Day 14, n=5, geometric mean (geometric CV%)): 4.96 (14.1) L/h
- ARAUC (accumulation ratio based on AUC0-τ of day 14 versus day 1) [3, 5]: 1.39 (4.8)
- ARCmax (accumulation ratio based on C max of day 14 versus day 1) [3, 5]: 1.37 (18.3)
- CL/F ([3]; MAD 100 mg q.d., Day 14, n=7, geometric mean (geometric CV%)): 4.72 (15.2) L/h
- ARAUC (accumulation ratio based on AUC0-τ of day 14 versus day 1) [3, 6]: 1.31 (17.7)
- ARCmax (accumulation ratio based on C max of day 14 versus day 1) [3, 6]: 1.41 (27.3)
- day on which steady-state trough concentrations were observed ([3]; MAD, daily doses): 4 days
- CL/F ([3]; SAD 5 mg single oral dose, fasted, n=6, geometric mean (geometric CV%)): 4.71 (10.0) L/h
- CL/F ([3]; SAD 25 mg single oral dose, fasted, n=6, geometric mean (geometric CV%)): 5.08 (30.3) L/h
- CL/F ([3]; SAD 75 mg single oral dose, fasted, n=5, geometric mean (geometric CV%)): 5.70 (19.0) L/h
- CL/F ([3]; SAD 75 mg single oral dose, high fat meal, n=5, geometric mean (geometric CV%)): 5.79 (23.2) L/h
- CL/F ([3]; SAD 150 mg single oral dose, fasted, n=5, geometric mean (geometric CV%)): 5.40 (18.4) L/h
- CL/F ([3]; SAD 225 mg single oral dose, fasted, n=6, geometric mean (geometric CV%)): 4.81 (6.7) L/h
- AUC [3, 7]: 7270 ng·h/mL
- AUC [3, 8]: 10100 ng·h/mL
- concentration at 24 h ([3]; 50 mg, C24, MAD 50 mg q.d., Day 1, n=5, geometric mean (geometric CV%)): 151 ng/mL
- Cmax [3, 7]: 610 ng/mL
- Cmax [3, 8]: 836 ng/mL
- Tmax ([3]; 50 mg, T max, MAD 50 mg q.d., Day 1, n=5, median (range)): 3 h
- Tmax ([3]; 50 mg, T max, MAD 50 mg q.d., Day 14, n=5, median (range)): 2.5 h
- Vd/F [3, 8]: 80.3 L
- half-life ([3]; 50 mg, t 1/2, MAD 50 mg q.d., Day 14, n=5, geometric mean (geometric CV%)): 11.2 h
- AUC [3, 9]: 16200 ng·h/mL
- AUC [3, 10]: 21200 ng·h/mL
- concentration at 24 h ([3]; 100 mg, C24, MAD 100 mg q.d., Day 1, n=7, geometric mean (geometric CV%)): 342 ng/mL
- Cmax [3, 9]: 1180 ng/mL
- Cmax [3, 10]: 1660 ng/mL
- Tmax ([3]; 100 mg, T max, MAD 100 mg q.d., Day 1, n=7, median (range)): 3 h
- Tmax ([3]; 100 mg, T max, MAD 100 mg q.d., Day 14, n=7, median (range)): 2.5 h
- Vd/F [3, 10]: 77.4 L
- half-life ([3]; 100 mg, t 1/2, MAD 100 mg q.d., Day 14, n=7, geometric mean (geometric CV%)): 11.4 h
- half-life ([3]; mean half-life, tablet formulation): 11 to 13 h
- half-life ([3]; mean terminal half-life, range of means across single doses): 10 to 13 h
- Tmax ([3]; median T max, SAD 5- and 25-mg doses (suspension formulation)): 1.3 to 1.9 h
- Tmax ([3]; median T max, SAD 75-225-mg doses (tablet formulation)): 3 to 4 h
- Tmax ([3]; median T max, overall, as summarised in the discussion): 2.5 to 4 h
- accumulation ratio [AR] ([3]; multiple dosing q.d. up to 14 days, steady state): ~ 1.4 and 1.3–1.4
- Geometric mean CLr0-τ [4]: ~ 0.008 L/h
